Tests used:
CYP1A2 = molecular target: T1, CYP1A2 (Homo sapiens, UniProt P05177); experiment: Drug metabolism assessed as recombinant human CYP1A2-mediated compound hydrolysis by measuring parent compound remaining incubated for 60 mins by LC-HRMS analysis; format: ADME; details: read-out: Stability
T1 sequence (P05177 whole entry): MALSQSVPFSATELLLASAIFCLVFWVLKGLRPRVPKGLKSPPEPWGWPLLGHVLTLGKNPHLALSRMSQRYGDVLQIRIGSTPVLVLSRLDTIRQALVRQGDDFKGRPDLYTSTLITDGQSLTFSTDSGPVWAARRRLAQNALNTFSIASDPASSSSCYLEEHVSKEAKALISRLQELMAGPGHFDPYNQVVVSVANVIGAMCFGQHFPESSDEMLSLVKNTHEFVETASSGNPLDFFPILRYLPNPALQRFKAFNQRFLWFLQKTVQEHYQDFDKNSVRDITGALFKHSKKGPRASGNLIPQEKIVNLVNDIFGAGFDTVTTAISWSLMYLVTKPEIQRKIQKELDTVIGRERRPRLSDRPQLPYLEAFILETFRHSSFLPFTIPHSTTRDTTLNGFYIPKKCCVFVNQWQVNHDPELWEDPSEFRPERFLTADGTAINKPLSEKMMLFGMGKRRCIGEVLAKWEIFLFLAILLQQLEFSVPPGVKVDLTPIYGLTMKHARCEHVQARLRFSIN
In short: (§1)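 Human recombinant CYP1A1 or CYP1A2 Supersomes (25 pmol/mL) incubated with compound at 1 μM (0.25% DMSO) plus NADP+-regenerating cofactors at 37 °C for 60 min. Reaction stopped with ACN containing internal standard. Parent and metabolites expressed as percentage of total peak areas.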

[1] = Stability in CD-1 mouse hepatocytes assessed as parent compound remaining at 5 uM after 3 hrs by LC-MS analysis; format: ADME, cell-based, Hepatocyte; details: read-out: Stability
In short: (§2)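 Cryopreserved hepatocytes in suspension (200 000 cells/well) in Williams medium E with 2 mM L-glutamine and 25 mM HEPES. Test item at a final 5 μM (0.5% DMSO). Sampled at 0, 15, 60, 90 and 180 min. Precipitated with ACN, then LC–MS. Controls: 7-ethoxycoumarin and hepatocyte-free medium; n = 2.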

[2] = Stability in Sprague-Dawley rat hepatocytes assessed as parent compound remaining at 5 uM after 3 hrs by LC-MS analysis; format: ADME, cell-based, Hepatocyte; details: read-out: Stability; in short: as §2
[3] = Stability in Beagle dog hepatocytes assessed as parent compound remaining at 5 uM after 3 hrs by LC-MS analysis; format: ADME, cell-based, Canis lupus familiaris, Hepatocyte; details: read-out: Stability; in short: as §2
[4] = Stability in human hepatocytes assessed as parent compound remaining at 5 uM after 3 hrs by LC-MS analysis; format: ADME, cell-based, Hepatocyte; details: read-out: Stability; in short: as §2
CYP1A1 = molecular target: T2, CYP1A1 (Homo sapiens, UniProt P04798); experiment: Drug metabolism assessed as recombinant human CYP1A1-mediated compound hydrolysis by measuring parent compound remaining incubated for 60 mins by LC-HRMS analysis; format: ADME; details: read-out: Stability; in short: as §1
T2 sequence (P04798 whole entry): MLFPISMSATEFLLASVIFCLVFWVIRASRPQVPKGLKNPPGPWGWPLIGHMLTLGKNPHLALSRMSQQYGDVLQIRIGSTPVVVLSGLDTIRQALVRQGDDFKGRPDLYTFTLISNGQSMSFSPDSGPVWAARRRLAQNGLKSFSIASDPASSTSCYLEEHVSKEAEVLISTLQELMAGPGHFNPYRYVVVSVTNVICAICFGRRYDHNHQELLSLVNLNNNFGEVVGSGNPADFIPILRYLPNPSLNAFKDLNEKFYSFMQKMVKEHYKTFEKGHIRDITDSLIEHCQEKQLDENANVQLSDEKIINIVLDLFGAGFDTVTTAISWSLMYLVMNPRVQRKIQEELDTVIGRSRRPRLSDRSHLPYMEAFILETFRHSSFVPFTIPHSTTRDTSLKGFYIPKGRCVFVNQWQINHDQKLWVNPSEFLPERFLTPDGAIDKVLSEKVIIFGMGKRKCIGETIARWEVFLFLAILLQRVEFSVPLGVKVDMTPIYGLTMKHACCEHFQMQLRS

[5] = AUC (0 to 8 hrs) in Sprague-Dawley rat plasma at 5 mg/kg, po by UHPLC-MS analysis; format: ADME, organism-based; parameters: time < 8 hr, dose 5 mg/kg, route oral
In short: (§3)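 Male Sprague Dawley rats (8 weeks old at delivery), single oral dose of 5 mg/kg, formulation at pH 3. Three rats per time point (30 min, 2, 4, 8 h) under isoflurane; heart-puncture blood into lithium-heparin, then brain collected. Plasma and tissue stored at −80 °C. Samples precipitated with acetonitrile containing diazepam internal standard, then LC–MS.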

[6] = AUC (0 to 8 hrs) in Sprague-Dawley rat brain at 5 mg/kg, po by UHPLC-MS analysis; format: ADME, organism-based; parameters: time < 8 hr, dose 5 mg/kg, route oral; details: in vivo; in short: as §3

Row | remaining at 1 h (CYP1A2) [%] | remaining at 3 h, 5 µM [1] [%] | remaining at 3 h, 5 µM [2] [%] | remaining at 3 h, 5 µM [3] [%] | remaining at 3 h, 5 µM [4] [%] | remaining at 1 h (CYP1A1) [%] | AUC(0-t) at 8 h [5] [ng·h/mL] | AUC [6] [ng·h/g] | SMILES
1 | 99.7 | 81.2 | 93.6 | 93 | 93.2 | 73.3 |  |  | C[C@@H]1COCCN1c1nc(-c2cnc(N)nc2)nc2c1C[C@@H]1COCCN21
2 |  |  |  |  |  |  | 5730 | 104 | C[C@@H]1COCCN1c1nc(-c2cnc(N)cn2)nc2c1C[C@@H]1COCCN21

— ChEMBL document CHEMBL4321805, “A Conformational Restriction Strategy for the Identification of a Highly Selective Pyrimido-pyrrolo-oxazine mTOR Inhibitor” (J Med Chem, 2019)
